Screens from PubChem BioAssay.
Most compounds without a hit are left out; they make up all but 3.5% or so of the library.
MrgX1 allo act: allosterically activates human MrgX1 receptor signaling; Q96LB2; MrgX1-HEK293, Fluo-4 calcium flux, FDSS; hits give high values; B-score at 10 µM; hit rate 0.63% among 310,000; AID 588675;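 active = plate-corrected calcium response at least 3 library SD above typical, normal starting fluorescence, not activating the receptor alone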;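 note: compound read alongside a low EC10 to EC30 dose of BAM8-22 agonist; peak minus trough fluorescence over baseline measured at the second addition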
Target sequence (Q96LB2 whole entry, looked up): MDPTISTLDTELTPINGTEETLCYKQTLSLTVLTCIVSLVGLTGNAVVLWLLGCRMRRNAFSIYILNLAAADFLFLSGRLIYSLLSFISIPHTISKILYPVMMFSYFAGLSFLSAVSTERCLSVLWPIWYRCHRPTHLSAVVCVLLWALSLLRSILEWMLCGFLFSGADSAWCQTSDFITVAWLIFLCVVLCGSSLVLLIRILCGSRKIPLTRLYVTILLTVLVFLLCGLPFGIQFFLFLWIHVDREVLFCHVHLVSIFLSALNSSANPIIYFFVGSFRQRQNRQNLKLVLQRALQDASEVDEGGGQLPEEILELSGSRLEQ
RGS4 pot: potentiators or activators of RGS4 | HEK293 M3R/inducible RGS4, carbachol calcium flux Fluo4; hits give low values | B-score at 10 µM | hit rate 0.92% among 310,000 | AID 463111;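 active = B-score of the integrated calcium signal more than 4 SD below the library mean, with starting fluorescence not abnormally high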;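 note: negative B-score means reduced calcium response which marks RGS4 activation or potentiation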
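Material: M3R-expressing HEK293 line, RGS4 induced by doxycycline | Schedule: Overnight RGS4 induction, 30 min dye load 37 °C, 20 min compound RT | Measured by: Fluo4 fluorescence kinetic imaging of calcium | Read-out: Integrated calcium ratio converted to B score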
MrgX1 agonist: human MrgX1 receptor agonism, primary screen; B-score at 10 µM; Q96LB2; hit rate 0.44% among 310,000; AID 588627; MrgX1-HEK293 cells, Fluo-4 calcium fluorescence, agonist mode; hits give high values;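 active = calcium response B-score plate-corrected fluorescence ratio at least 3 library SD, with starting fluorescence B-score inside 5 SD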
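Material: MrgX1-expressing HEK293 cells; input: 15,000 cells per well; doses: test compound given as first of three sequential additions; schedule: overnight plating before 1 h dye loading; technique: Fluo-4 NW calcium-flux fluorescence, kinetic read; evaluation: baseline-normalised fluorescence change ratio, B-scored; control set: plate-wise positive and negative controls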
RGS4 block: inhibitors of human RGS4. P49798. HEK293 M3R/RGS4 inducible, Fluo-4 calcium flux; hits give high values; triggered by carbachol at its EC20. AID 463165. hit rate 0.45% among 310,000. B-score at 10 µM;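 active = B-score, a plate-corrected calcium signal, over three deviations above library mean, with baseline fluorescence within five deviations of library mean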;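 note: RGS4 expression induced by doxycycline in cells with stable M3 receptor; B-score is computed from the integrated fluorescence ratio over baseline after carbachol; higher B-score means a larger calcium signal and so more RGS4 inhibition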
Target sequence (P49798 whole entry, looked up): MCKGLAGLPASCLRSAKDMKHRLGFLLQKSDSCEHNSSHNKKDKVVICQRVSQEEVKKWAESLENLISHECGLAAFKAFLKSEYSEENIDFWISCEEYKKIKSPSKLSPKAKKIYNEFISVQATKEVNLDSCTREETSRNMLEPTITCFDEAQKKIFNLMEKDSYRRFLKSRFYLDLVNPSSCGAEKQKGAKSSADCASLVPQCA
MrgX1 antag: human MrgX1 receptor antagonism, primary screen | Q96LB2 | MRGX1-HEK293 calcium flux, Fluo-4, BAM8-22 antagonism; hits give low values | B-score at 10 µM | hit rate 1.3% among 310,000 | AID 588676;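 active = calcium-response B-score plate-corrected more than 3 library SD below zero, starting fluorescence within 5 deviations, no agonist response on first addition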;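 note: peak minus trough fluorescence over baseline after final BAM8-22 challenge near maximal dose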
* hit, by the source's call; i = inactive.

SMILES | MrgX1 allo act | RGS4 pot | MrgX1 agonist | RGS4 block | MrgX1 antag
CCN(CC)S(=O)(=O)c1cccc(C(=O)Nc2ccc3c(c2)OCO3)c1 | i | i | i | i | i
Cn1nc(-c2ccccc2)c(C#N)c1Sc1cccc(Cl)c1 | i | -7.31* | i | i | i
CN1CCC(=C(c2ccccc2)c2ccc(Br)cc2)CC1 | i | -7.68* | i | i | i
Cc1c2cnn(CC(=O)NCCCN3CC(C)CC(C)C3)c(=O)c2c(C)n1Cc1ccccc1Cl (centres undefined) | i | i | i | i | -6.89*
CCOC(=O)c1c(/N=C/c2ccc(OC)cc2O)sc2c1CCN(C)C2 | i | i | i | i | -4.78*
O=C(C[n+]1ccccn1)c1ccccc1 | i | i | i | i | i
CSc1ccc(CN2CCC(CO)(CCOc3ccccc3)CC2)cc1 | i | -6.99* | i | i | i
CCOC(=O)c1nc(S(C)(=O)=O)ncc1N1CCOCC1 | i | i | i | i | i
CN(C)S(=O)(=O)c1cccc(NC(=O)CSc2cccc3cccnc23)c1 | i | -7.32* | i | i | i
Clc1ccc(CN2C3=NCCCN3c3ccccc32)cc1Cl | i | i | i | i | i
COc1ccc(/C=C/C(=O)Nc2ccccc2C)cc1S(=O)(=O)N1CCOCC1 | 7.95* | i | i | i | i
CCCn1c(C(=O)OC)cc2c1ccn2-c1ccc(F)cc1 | i | i | i | i | i
Cc1cccc(NC(=O)c2ccccn2)c1C | i | i | i | i | i
COC(=O)[C@@H](Cc1c[nH]c2ccccc12)NC(=O)C1CCCN(S(=O)(=O)c2ccc(C)cc2)C1 (some centres undefined) | i | i | i | i | i
CCc1c(C2(O)CCCCC2)[nH]c2ccc(C#N)cc12 | i | i | i | i | i
Cc1ccc(S(=O)(=O)O/N=C2\CCCc3ccccc32)cc1 | i | i | i | i | i
O=C(NCc1ccco1)C(=O)c1cn(CC(=O)N2CCCCC2)c2ccccc12 | i | i | i | i | i
O=C(NCCN1CCOCC1)/C(=C\c1ccc(Br)cc1)NC(=O)c1cccs1 | i | i | i | i | i
CC(C)c1ccc(C2C3CSCC=C3C(C#N)=C(N)C2(C#N)C#N)cc1 (centres undefined) | i | -8.73* | i | i | i
CCc1ccc(OCC(=O)NNC(=O)c2nn(CC)c(=O)c3ccccc23)cc1 | 9.58* | i | i | i | i
O=C1NN(c2ccccc2)C(=O)/C1=C/c1cccs1 | i | i | 42.7* | i | i
COC(=O)c1sc(-c2ccc(Cl)cc2)cc1NC(=O)COCC(=O)O | i | i | i | i | i
O=C(NCCCNC(=O)c1cc(Cl)ccc1Cl)c1cnccn1 | i | i | i | i | i
CC(NC(=O)Cn1cc(C(F)(F)F)ccc1=O)c1ccc(F)cc1 (centres undefined) | 6.91* | i | i | i | i
c1ccc(CNc2ncnc3sc4c(c23)CCC4)nc1 | i | i | i | i | i
SMILES | MrgX1 allo act | RGS4 pot | MrgX1 agonist | RGS4 block | MrgX1 antag
COc1cccc(C(=O)Nc2c3c(nn2-c2ccc(Cl)cc2)CS(=O)(=O)C3)c1OC | i | i | i | i | i
CN(CCCNC(=O)c1cc2c(Cl)nc3ccccc3c2s1)Cc1ccccc1 | i | i | i | i | i
COc1ccc(CNC(=O)COc2cccnc2[N+](=O)[O-])cc1OC | 6.93* | i | i | i | i
CCN1CCN(CCNC(=O)c2ccc(CS(=O)c3ccc(Br)cc3)o2)CC1 (centres undefined) | i | i | i | i | i
Cc1cccc(NC(=O)c2n[nH]c([N+](=O)[O-])c2Br)c1C | 7.14* | i | i | i | i
CN1CCN(CC#CCC(O)(c2ccccc2)C2CCCC2)CC1 (centres undefined) | i | -7.55* | i | i | i
Cc1ccc(C(=O)N2CCC(C(=O)c3ccc(Cl)cc3)CC2)cc1 | i | i | i | i | i
Fc1ccccc1N1CCN(C2CCCN(Cc3cccc(C(F)(F)F)c3)C2)CC1 (centres undefined) | i | i | i | i | i
Cc1cc(NC(=O)CSc2nnc(N)s2)c([N+](=O)[O-])cc1C | i | i | i | i | -7.05*
COC(=O)c1ccc(CN(C(C)=O)c2ccccc2)o1 | i | -7.26* | i | i | i
CSc1ccc(CCNC(=O)c2ccc(CS(=O)Cc3ccccc3Cl)o2)cc1 (centres undefined) | i | i | i | i | -5.97*
O=[N+]([O-])c1cc(C(F)(F)F)ccc1NCCCCNS(=O)(=O)c1ccc(Cl)cc1 | i | i | i | i | i
COC(=O)C1=C(C)N(Cc2ccco2)C(=O)/C1=C\c1ccc([N+](=O)[O-])cc1 | i | i | 28.2* | i | i
CCc1ccc(OCC(=O)NNC(=S)NC(=O)C2CCCCC2)c(Br)c1 | i | i | i | i | -8.94*
Cc1sc2ncn(CCC(=O)O)c(=O)c2c1C | i | i | i | i | i
CCCN1C(=O)/C(=C/c2ccc(N3CCCC3)c(C)c2)NC1=S | i | i | 46.9* | i | i
Cc1ccc2nc(Br)c3c(c2c1)OC(CBr)C3 (centres undefined) | i | i | i | i | i
CC1=C(C)/C(=N\OS(=O)(=O)c2ccccc2)C=CC1=O | i | i | 32.8* | i | i
COc1cccc(N/C(SCc2ccccc2C)=C(/C#N)C(=O)NCc2cccs2)c1 | i | i | i | i | i
NC1=NC(=O)/C(=C/c2ccc(-c3ccc(S(N)(=O)=O)cc3)o2)S1 | i | i | i | i | -4.7*
Cc1ccc(C(=O)NC(=S)NNC(=O)COc2ccc([N+](=O)[O-])cc2)cc1 | 6.94* | i | i | i | i
Cc1ccc(S(=O)(=O)N2CCCCC2)cc1NC(=O)COC(=O)Cc1cccc(C(F)(F)F)c1 | i | i | i | i | i
NS(=O)(=O)c1cccc(NC(=O)COC(=O)CN2C(=O)C3CC=CCC3C2=O)c1 (centres undefined) | i | i | i | i | i
Cc1nn(-c2ccccc2)c(N)c1Sc1cccc([N+](=O)[O-])c1 | i | i | i | i | i
